Screening results (PubChem BioAssay)
RORa activator – activators of human nuclear receptor RORA; P35398; CHO-K1 Gal4-RORA LBD luciferase reporter, luminescence; percent increase over mock-subtracted basal signal; activation, % at 10 µM; hit rate 1.5% among 65,000; AID 560;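 active = activation above the mean of all tested compounds plus 3 SD, cut at about 49% in these data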;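 also: 0% = DMSO-treated RORA cells and 100% = added signal equal to DMSO minus mock-transfected cells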
Target sequence (P35398 whole entry, looked up, the tested form may be a part): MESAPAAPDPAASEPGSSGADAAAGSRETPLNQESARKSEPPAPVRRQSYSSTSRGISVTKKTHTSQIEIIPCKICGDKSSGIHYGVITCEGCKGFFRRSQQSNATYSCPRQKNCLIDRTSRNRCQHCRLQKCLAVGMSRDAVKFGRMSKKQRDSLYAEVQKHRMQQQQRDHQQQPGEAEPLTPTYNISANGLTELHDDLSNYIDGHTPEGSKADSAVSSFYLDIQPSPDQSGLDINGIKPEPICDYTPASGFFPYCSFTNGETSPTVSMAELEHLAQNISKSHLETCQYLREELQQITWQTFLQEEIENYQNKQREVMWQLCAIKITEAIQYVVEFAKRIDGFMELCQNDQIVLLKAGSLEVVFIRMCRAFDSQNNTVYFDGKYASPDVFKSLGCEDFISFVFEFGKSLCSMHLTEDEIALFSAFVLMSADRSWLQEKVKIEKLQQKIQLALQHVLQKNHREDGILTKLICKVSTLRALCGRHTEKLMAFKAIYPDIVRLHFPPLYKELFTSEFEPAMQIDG
SF-1 act – activators of human nuclear receptor SF-1 | Q13285 | CHO-K1 Gal4-SF-1 LBD luciferase reporter; % increase over DMSO SF-1-specific signal | activation, % at 10 µM | hit rate 1.9% among 65,000 | AID 522;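 active = activation above the mean activation of all tested compounds plus 3 SD, cut at about 50% in these data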
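System: CHO-K1 cells with Gal4–hSF-1 LBD chimera plus Gal4-driven luciferase; quantity: 4,000 CHO-K1 cells per well; compound: one dose, 10 µM compound, 1% DMSO; times: 20 h compound treatment, 37 °C; measured by: SteadyLite luciferase luminescence; read-out: percent activation versus DMSO; benchmarks: DMSO and mock-transfected background; replicates: one test per compound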
M1 antag – blocks the rat M1 muscarinic receptor response to acetylcholine; P08482; CHO-M1 cells, Fluo-4 calcium, ACh EC80 antagonist mode; stronger effect = lower value; B-score at 10 µM; hit rate 3.4% among 64,000; AID 628;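 active = calcium fluorescence response, raw or row-and-column corrected B-score, differing from the plate sample mean either way at a set confidence level, mostly lower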
M1 agonist – M1 muscarinic receptor agonism | CHO-M1 cells, Fluo-4 calcium fluorescence, agonist mode; stronger effect = higher value | B-score at 10 µM | hit rate 3% among 64,000;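 active = fluorescence rise, raw or as B-score row- and column-corrected plate score, outside the 99.7% band of its plate's samples, either direction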
MT1-MMP txn act – activates MT1-MMP transcription; HT1080 MT1-MMP promoter luciferase reporter, luminescence, overnight; stronger effect = higher value; hit rate 0.16% among 86,000; activation factor at 10 µM;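 active = activation factor of at least 2 for MT1-MMP transcription at 10 µM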
The depositor's hits bear a star; . = no result shown. The list is not random: actives were taken first. Their share in the collection is about 6.3%.

SMILES	RORa activator	SF-1 act	M1 antag	M1 agonist	MT1-MMP txn act
c1ccc2c(c1)oc1c(NCc3ccc4c(c3)OCO4)ncnc12	11	6	-1.7	5.7*	1.1
CC(C)(C)n1ncc2c(=O)n(CC(=O)NCc3ccco3)cnc21	38	50*	1	-0.17	1.5
Cc1nc(-c2ccc3c(c2)OCO3)cs1	0	1	0.77	-0.67	1.1
Cc1cccc(Nc2nc(-c3cccs3)cs2)n1	.	.	.	.	2.3*
CCC1=C2CC[C@H]3C(=O)N(CC)C(=O)[C@H]3[C@H]2[C@@]2(Cc3ccccc3)C(=O)N(CC3CC3)C(=O)N2C1=O	.	.	.	.	1.1
O=C(Nc1ccc2sccc2c1)c1ccc(Cl)s1	34	60*	-0.15	-0.58	1.3
CC12CCC(C(=O)N3CCN(C(=O)C45CCC(C)(C(=O)O4)C5(C)C)CC3)(OC1=O)C2(C)C	10	7	0.12	0.024	0.9
CCN(CC)S(=O)(=O)c1cccc(C(=O)NC(C(=O)NC2=NCCS2)C(C)C)c1 (configuration not stated)	-13	-13	1	-0.45	1.1
CCOC(=O)CCSCC(=O)Nc1cc(C)on1	-17	-7	-0.28	-0.64	1.1
CC(C)CCN=Cc1c(O)n(-c2ccccc2)c(=O)c2ccccc12	.	.	.	.	1.1
O=c1oc2ccccc2cc1-c1nnc(-c2cccc(Br)c2)o1	29	53*	-0.13	0.16	1.2
C/C(=C\C(=O)c1ccc(C)o1)Nc1ccc(C(=O)O)cc1C	4	3	3*	0.065	1.2
CC1CN(C2CCN(S(=O)(=O)c3ccc4ccccc4c3)CC2)CC(C)O1 (configuration not stated)	-11	-3	0.75	-0.71	1.1
CC1(C)NC(=O)N(CCOCCOc2c(Cl)cc(Cl)cc2Cl)C1=O	.	.	.	.	1.1
O=C(CSc1nc2ccccc2[nH]1)c1ccc2c(c1)OCO2	51*	40	-0.66	-1.5	1.6
CCOC(=O)c1ccc(NC(=O)N2CCN(c3ccccn3)CC2)cc1	-16	12	0.0017	0.82	1.1
Cc1cc(=S)[nH]c2c(C)cccc12	.	.	.	.	1.1
COC(=O)C1CCN(C(=O)C(C)Oc2ccc(Cl)cc2Cl)CC1 (configuration not stated)	0	4	1.2*	-0.15	1.1
CCC1CCCCN1C(=O)CSc1nc(N)c(NC(=O)c2ccc(OC)c(OC)c2)c(=O)[nH]1 (configuration not stated)	-20	-1	-0.059	0.36	1
Cc1ccc(-c2nc3ccccc3[nH]2)s1	50*	39	0.22	-0.57	0.6
CCOC(=O)C1CCCN(C(=O)C(C)Oc2ccc(Cl)cc2Cl)C1 (configuration not stated)	-17	-2	0.14	4.5*	1
CC1(C)NC(=O)NC2(C)NC(=O)NC(C)(C)C12 (configuration not stated)	12	15	-0.045	0.82	1.1
CCOC(=O)CNC(=O)c1ccc2c(c1)OCCO2	33	53*	0.0088	0.89	1.3
O=C(CSc1nc2ccccc2o1)Nc1nc2ccccc2s1	3	50*	-0.38	-1.7	1.4
O=C(c1ccc(Cl)cc1)C1CCN(C(=O)C2CC2)CC1	.	.	.	.	1
SMILES	RORa activator	SF-1 act	M1 antag	M1 agonist	MT1-MMP txn act
O=C(O)C1CCCCC1C(=O)NCc1ccccc1 (configuration not stated)	.	.	.	.	2*
O=C(c1ccccc1)c1c[nH]c2cc3c(cc2c1=O)OCCO3	40	50*	-0.32	-1.4	1.3
O=C1NC(c2cccs2)Nc2sc3c(c21)CCCC3 (configuration not stated)	21	70*	0.12	-0.75	1.6
O=C(c1ccc(Cl)s1)N1CCc2ccccc21	47	62*	0.11	1.8	1.5
CCNC(=O)NC(=O)COc1ccccc1C#N	19	54*	-0.39	0.22	1.5
O=C(Nc1nccs1)c1ccc(COc2ccccc2Br)o1	21	60*	-0.31	-0.34	1.2
COc1ccc2nc(Nc3nc(C)c(C(C)=O)s3)sc2c1	15	80*	0.11	0.26	1.3
COC(=O)c1ccccc1NC(=O)c1cc2sccc2n1C	6	14	-0.019	-2.3	1
CCOC(=O)N1CCC(NC(=O)c2ccc3c(c2)sc2nc(-c4ccc(OC)cc4)cn23)CC1	23	39	.	.	.
CC1CCN(C(=O)CSc2nc3ccccc3[nH]2)CC1	61*	44	0.071	-0.096	1.4
COc1ccc(N2CCN(C(=O)CSc3nnc(CNc4ccccc4)o3)CC2)cc1	-4	19	-0.31	-2.5*	1.1
Cc1cc(N2CCN(C(=O)c3ccco3)CC2)n2nc(-c3cccc(F)c3)cc2n1	-17	-13	-0.8	2.9*	0.9
CN(C)c1oc(-c2ccc(OCc3ccccc3)cc2)nc1C#N	7	61*	0.043	-0.45	1.6
Cc1ccc2nc(/C(C#N)=C/c3cn[nH]c3-c3ccc(F)cc3)[nH]c2c1	.	.	.	.	1.1
CCOC(=O)NC1(C(F)(F)F)C(=O)N(Cc2ccccc2)C2=C1C(=O)CC(C)(C)C2 (configuration not stated)	.	.	.	.	1.2
CCN(CC)c1ccc(-c2nc3cnccn3c2NC2CCCC2)cc1	.	.	.	.	1.5
Cc1ccccc1CN1CCN(S(C)(=O)=O)CC1	.	.	.	.	1.1
O=C(CSc1ccccn1)c1ccc2c(c1)OCO2	9	61*	0.17	0.17	1.2
COCCCN(C(C)=O)c1nc(-c2ccccc2)cs1	35	79*	-0.43	0.3	0.9
Nc1c(Br)cc(Br)c(N2CCCC2=O)c1Br	-7	-6	.	.	1.1
c1ccc(-n2ncc3c(NCCN4CCCCC4)ncnc32)cc1	40	69*	-2.1	-0.58	1.7
C=CCN=C(NC#N)SCC(=O)c1cccc(OC)c1	23	36	-0.0089	-0.7	2*
COC(=O)c1cc2ccsc2n1CC(=O)N(C)c1ccccc1	-37	-16	-0.77	-0.27	1
O=c1c2ccccc2nc2n1CCCS2	-9	5	0.61	0.071	1.3
O=C1CSC(c2cccs2)N1c1ccccc1 (configuration not stated)	-12	-12	-0.34	0.25	1.1
SMILES	RORa activator	SF-1 act	M1 antag	M1 agonist	MT1-MMP txn act
COC(=O)c1cccc(C(=O)Nc2ccc(C)cc2)n1	23	50*	0.86	1.1	1.3
C=CCn1c(SCC(=O)NCCOC)nc2scc(-c3ccco3)c2c1=O	-6	-16	-0.4	-0.47	1.1
O=C(Nc1nc2ccc(Cl)cc2s1)c1ccc(Br)o1	54*	48	0.26	-0.3	1.2
O=C(O)C1CCCCC1C(=O)NCc1ccc(F)cc1 (configuration not stated)	-3	-6	-0.093	0.099	1
CCNc1nc(NC(C)C)nc(Oc2ccc(OCCOc3ccccc3)nn2)n1	-26	14	0.48	-0.0045	1.2
O=C(Cc1cccs1)Nc1nc2ccccc2s1	58*	39	0.083	0.23	1.6
COC(=O)c1ccc(NC(=O)Cn2nnc3ccccc32)cc1	42	76*	0.64	-0.022	1.6
CCOCC(=O)Nc1nc2ccc(OC)cc2s1	33	51*	-0.19	1.1	1
O=C(NCc1ccco1)Nc1ccc(Br)cc1Cl	57*	60*	.	.	1.2
